Values after ≈ are worked out from the molar mass of the structure shown. Active and inactive are the calls of the source. The rule behind the calls is not given here.
Legend:
[1] = Antiproliferative activity against human HepG2 cells after 72 hrs by MTT assay; type: functional, cell-based; conditions: HepG2, 72 h
In short: (§1)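 Cells grown in RPMI 1640 with heat-inactivated 10% FBS, 1 mmol/L sodium pyruvate and 2 mmol/L L-glutamine at 37 °C, 5% CO2. Seeded at 3.5×10^4 cells/mL and left 24 h, then exposed to compound for 72 h; DMSO control at 0.5% final. Surviving cells measured by MTT, OD 492/620 nm. IC50 taken from triplicate experiments.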

[2] = Antiproliferative activity against human SKOV3 cells after 72 hrs by MTT assay; type: functional, cell-based; conditions: SK-OV-3, 72 h; in short: as §1
[3] = Antiproliferative activity against human PC3 cells after 72 hrs by MTT assay; type: functional, cell-based; conditions: PC-3, 72 h; in short: as §1
[4] = Antiproliferative activity against human HCT116 cells after 72 hrs by MTT assay; type: functional, cell-based; conditions: HCT-116, 72 h; in short: as §1
[5] = Antiproliferative activity against human K562/A02 cells after 72 hrs by MTT assay; type: functional, cell-based; conditions: K562/A02, 72 h; in short: as §1
[6] = Antiproliferative activity against human K562 cells after 72 hrs by MTT assay; type: functional, cell-based; conditions: K562, 72 h; in short: as §1
[7] = tested on: A549; test: Inhibition of alpha tubulin polymerization in human A549 cells at 50 nM by Hoechst 33258 staining based fluorescent microscopic analysis; type: cell-based
In short: (§2)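 A549 cells treated 24 h with agent (200 nM or 50 nM) or DMSO control. α-Tubulin stained with primary antibody and DyLight488 secondary antibody, nuclei with Hoechst 33258. Imaged by fluorescence microscopy.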

[8] = Antiproliferative activity against human KB/VCR cells after 72 hrs by MTT assay; type: functional, cell-based; in short: as §1
[9] = Antiproliferative activity against human MCF7 cells after 72 hrs by MTT assay; type: functional, cell-based; conditions: MCF7, 72 h; in short: as §1
[10] = Antiproliferative activity against human MCF7/ADR cells after 72 hrs by MTT assay; type: functional, cell-based; conditions: NCI/ADR-RES; in short: as §1
[11] = Antiproliferative activity against human KB cells after 72 hrs by MTT assay; type: functional, cell-based; in short: as §1
[12] = tested on: A549; test: Inhibition of alpha tubulin polymerization in human A549 cells at 200 nM by Hoechst 33258 staining based fluorescent microscopic analysis; type: cell-based; in short: as §2
[13] = species: Bos taurus; test: Inhibition of bovine tubulin assessed as induction of microtubule depolymerization at 1 uM preincubated with compound followed by GTP addition by spectrophotometric analysis
In short: (§3)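 Bovine brain tubulin rich in microtubule-associated protein, 2 mg/mL, in 80 mM PIPES pH 6.9, 2 mM MgCl2, 0.5 mM EGTA and 5% glycerol, incubated with test agent or DMSO in cuvettes. Polymerization started with 1 mM GTP at 37 °C and followed by absorbance at 340 nm.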

[14] = tested on: SW480; test: Induction of apoptosis in human SW480 cells assessed as accumulation of cells at M2 quadrant at 50 nM after 24 hrs by propidium iodide-staining based FACS analysis (reference value: 96.68 %); type: functional
In short: (§4)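 SW480 cells grown in 60 mm dishes to 70–80% confluence and treated 24 h, with DMSO as vehicle. All cells harvested, fixed in 70% alcohol and washed twice in cold PBS. Stained 30 min at 37 °C in 5 µg/ml propidium iodide, 100 µg/ml RNase and 0.2% Triton X-100, then analysed by flow cytometry.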

[15] = tested on: SW480; test: Induction of apoptosis in human SW480 cells assessed as early apoptotic cells at 50 nM after 24 hrs by propidium iodide-staining based FACS analysis (reference value: 3.41 %); type: functional; in short: as §4
[16] = Solubility of compound in pure water at 25 degC; type: physicochemical
In short: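 Measured in pure water at 25 °C.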

[17] = species: Bos taurus; test: Induction of bovine tubulin polymerization at 10 uM preincubated followed by GTP addition by spectrophotometric analysis; in short: as §3
[18] = species: Bos taurus; test: Inhibition of bovine tubulin assessed as induction of microtubule depolymerization at 3 uM preincubated with compound followed by GTP addition by spectrophotometric analysis; in short: as §3

Row | SMILES | IC50 [1] [nM] | IC50 [2] [nM] | IC50 [3] [nM] | IC50 [4] [nM] | also measured
1 | O=[N+]([O-])c1ccc2c(c1)N(S(=O)(=O)c1ccc(-c3cnc(C4CC4)o3)cc1)CCCO2 | 149 | 53 | 119 | 133 | –
2 | O=[N+]([O-])c1ccc2c(c1)OCCCN2S(=O)(=O)c1ccc(-c2cnc(C3CC3)o2)cc1 | 71 | 120 | 72 | 145 | –
3 | Cc1ccc2c(c1)N(S(=O)(=O)c1ccc(-c3cnc(C4CC4)o3)cc1)CCCO2 | 31 | 34 | 41 | 29 | –
4 | O=S(=O)(c1ccc(-c2cnc(C3CC3)o2)cc1)N1CCCCc2ccccc21 | 73 | 38 | 39 | 72 | –
5 | O=S(=O)(c1ccc(-c2cnc(C3CC3)o2)cc1)N1CCCSc2ccccc21 | 27 | 49 | 34 | 88 | –
6 | CC[C@]1(O)C[C@H]2CN(CCc3c([nH]c4ccccc34)[C@@](C(=O)OC)(c3cc4c(cc3OC)N(C=O)[C@H]3[C@@](O)(C(=O)OC)[C@H](OC(C)=O)[C@]5(CC)C=CCN6CC[C@]43[C@@H]65)C2)C1 [VINCRISTINE] | – | – | – | – | IC50 [5]: 926 nM; IC50 [6]: 4 nM; inhibition [7]: Active; IC50 [8]: 871 nM; IC50 [9]: 29 nM; IC50 [10]: 308 nM; IC50 [11]: 36 nM
7 | O=S(=O)(c1ccc(-c2cnc(C3CC3)o2)cc1)N1CCOc2ccccc21 | 58 | 47 | 77 | 71 | –
8 | O=S1(=O)CCCN(S(=O)(=O)c2ccc(-c3cnc(C4CC4)o3)cc2)c2ccccc21 | 2170 | 1620 | 5880 | 263 | –
9 | O=S(=O)(c1ccc(-c2cnc(C3CC3)o2)cc1)N1CCCOc2cc(F)ccc21 | 65 | 28 | 42 | 30 | inhibition [12]: Active; IC50 [5]: 46 nM; IC50 [6]: 14 nM; IC50 [8]: 12 nM; inhibition [13]: Active; IC50 [9]: 6 nM; IC50 [10]: 12 nM; IC50 [11]: 15 nM
10 | O=S(=O)(c1ccc(-c2cnc(C3CC3)o2)cc1)N1CCCOc2ccc(Cl)cc21 | 28 | 19 | 18 | 39 | –
11 | O=S(=O)(c1ccc(-c2cnc(C3CC3)o2)cc1)N1CCCOc2ccc(F)cc21 | 36 | 15 | 18 | 24 | inhibition [12]: Active; Activity [14]: 92.28%; Activity [15]: 7.74%; solubility [16]: 10 µg/mL (≈ 24.1 µM); IC50 [5]: 13 nM; IC50 [6]: 8 nM; IC50 [8]: 7 nM; inhibition [13]: Active; IC50 [9]: 21 nM; IC50 [10]: 20 nM; IC50 [11]: 7 nM
12 | O=S(=O)(c1ccc(-c2cnc(C3CC3)o2)cc1)N1CCOCc2ccccc21 | 242 | 175 | 137 | 187 | –
13 | O=S(=O)(c1ccc(-c2cnc(C3CC3)o2)cc1)N1CCCc2ccccc21 | 29 | 47 | 38 | 49 | –
14 | O=S(=O)(c1ccc(-c2cnc(C3CC3)o2)cc1)N1CCCOc2ccccc21 | 40 | 36 | 27 | 40 | –
15 | Cc1ccc2c(c1)OCCCN2S(=O)(=O)c1ccc(-c2cnc(C3CC3)o2)cc1 | 795 | 179 | 241 | 766 | –
16 | CC(=O)O[C@H]1C(=O)[C@@]2(C)[C@H]([C@H](OC(=O)c3ccccc3)[C@]3(O)C[C@H](OC(=O)[C@H](O)[C@@H](NC(=O)c4ccccc4)c4ccccc4)C(C)=C1C3(C)C)[C@]1(OC(C)=O)CO[C@@H]1C[C@@H]2O | – | – | – | – | Activity [17]: Active
17 | COC(=O)Nc1nc2cc(C(=O)c3cccs3)ccc2[nH]1 | – | – | – | – | inhibition [18]: Active
18 | O=S(=O)(c1ccc(-c2cnc(C3CC3)o2)cc1)N1CCSc2ccccc21 | 48 | 39 | 49 | 45 | –
19 | O=S(=O)(c1ccc(-c2cnc(C3CC3)o2)cc1)N1CCC[S+]([O-])c2ccccc21 (centres undefined) | > 1000 | > 1000 | > 1000 | > 1000 | –
20 | COc1ccc2c(c1)N(S(=O)(=O)c1ccc(-c3cnc(C4CC4)o3)cc1)CCCO2 | 49 | 53 | 14 | 47 | –
21 | Nc1ccc2c(c1)OCCCN2S(=O)(=O)c1ccc(-c2cnc(C3CC3)o2)cc1 | 100 | 56 | 33 | 87 | –
22 | CN1CCN(S(=O)(=O)c2ccc(-c3cnc(C4CC4)o3)cc2)c2ccccc2C1 | 525 | 199 | 347 | 256 | –
23 | COc1cccc2c1C(=O)c1c(O)c3c(c(O)c1C2=O)C[C@@](O)(C(=O)CO)C[C@@H]3O[C@H]1C[C@H](N)[C@H](O)[C@H](C)O1 [DOXORUBICIN] | – | – | – | – | IC50 [5]: 5960 nM; IC50 [6]: 6 nM; IC50 [8]: 1290 nM; IC50 [9]: 140 nM; IC50 [10]: 2940 nM; IC50 [11]: 141 nM
24 | COc1ccc2c(c1)OCCCN2S(=O)(=O)c1ccc(-c2cnc(C3CC3)o2)cc1 | 229 | 185 | 271 | 223 | –

— ChEMBL document CHEMBL3865815, “Synthesis, anti-cancer evaluation of benzenesulfonamide derivatives as potent tubulin-targeting agents” (Eur J Med Chem, 2016)
